Experimental data taken from ChEMBL document CHEMBL1275283, “Synthesis and evaluation of novel stearoyl-CoA desaturase 1 inhibitors: 1'-{6-[5-(pyridin-3-ylmethyl)-1,3,4-oxadiazol-2-yl]pyridazin-3-yl}-3,4-dihydrospiro[chromene-2,4'-piperidine] analogs” (Eur J Med Chem, 2010).
pIC50: −log10 of the molar value. In brackets after ≈: the same amount, converted by molar mass. Activity calls are given as the source filed them. The rule behind the calls is not given here.

Columns and labels:
Cytochrome P450 2D6 = Cytochrome P450 2D6 (Homo sapiens, UniProt P10635); assay: Inhibition of CYP2D6; assay type: ADME
Cytochrome P450 1A2 = target: T1, Cytochrome P450 1A2 (Homo sapiens, UniProt P05177); assay: Inhibition of CYP1A2; assay type: ADME
T1 sequence (P05177 whole entry): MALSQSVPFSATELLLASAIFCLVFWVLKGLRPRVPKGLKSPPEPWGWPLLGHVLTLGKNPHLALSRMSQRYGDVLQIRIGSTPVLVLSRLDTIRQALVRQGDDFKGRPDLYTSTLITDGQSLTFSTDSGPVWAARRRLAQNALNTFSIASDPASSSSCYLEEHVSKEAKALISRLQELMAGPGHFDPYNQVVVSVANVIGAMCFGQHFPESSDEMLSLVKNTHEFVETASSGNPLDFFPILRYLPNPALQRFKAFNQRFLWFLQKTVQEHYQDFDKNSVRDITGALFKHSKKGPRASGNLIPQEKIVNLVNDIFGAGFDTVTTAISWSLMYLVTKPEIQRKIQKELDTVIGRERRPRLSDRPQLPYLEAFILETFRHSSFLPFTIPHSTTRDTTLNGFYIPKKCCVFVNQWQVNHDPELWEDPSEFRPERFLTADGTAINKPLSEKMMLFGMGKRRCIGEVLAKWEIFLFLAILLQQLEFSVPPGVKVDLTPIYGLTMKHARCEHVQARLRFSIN

[1] = Half life in C57BL/6J mouse at 20 mg/kg, po; assay type: ADME, organism-based; design: dose 20 mg/kg, route oral; conditions: in vivo
How it was run: (§1)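 Oral gavage via intubation tube at 20 mg/kg in propylene glycol/Tween 4:1, n = 3 C57BL/6J mice. Plasma sampled up to 8 h after dosing. Values are arithmetic means of at least two experiments.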

Mus musculus [2] = assay: Toxicity in C57BL/6J mouse assessed change in size of Harderian gland at 3 to 10 mg/kg, po QD for 7 days measured post last dose; assay type: organism-based; design: dose 3-10 mg/kg, route oral; conditions: in vivo, 168 h
[3] = Metabolic stability of the compound in human liver microsomes after 30 mins; assay type: ADME, Microsome; conditions: read-out: Stability
How it was run: (§2)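 Stability reported as % parent remaining after 30 min incubation with murine or human liver microsomes. Means of at least two experiments.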

Mus musculus [4] = assay: Inhibition of delta-(9)-desaturase in C57BL/6J mouse assessed as reduction in plasma desaturation index (C18:1/C18:0) at 0.3 mg/kg, po QD for 7 days measured post last dose; assay type: functional; conditions: 168 h
How it was run: (§3)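 Nine-week-old male C57BL/6J mice on a high-carbohydrate diet (77.8 kcal% carbohydrate) for 7 days. Oral gavage once daily each evening at 0.3, 1, 3 or 10 mg/kg in propylene glycol/Tween 80 (4/1); n = 4. Serum taken the morning after the seventh dose, saponified in methanolic KOH and extracted with hexane. Index is oleate/stearate.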

Mus musculus [5] = assay: Inhibition of delta-(9)-desaturase in po dosed C57BL/6J mouse assessed as reduction in plasma desaturation index (C18:1/C18:0) QD for 7 days measured post last dose; assay type: functional, organism-based; how it was run: as §3
Mus musculus [6] = assay: Toxicity in C57BL/6J mouse assessed change in organ morphology up to 10 mg/kg, po QD for 7 days measured post last dose by autopsy; assay type: organism-based; design: dose 10 mg/kg, route oral; conditions: in vivo, 168 h
Mus musculus [7] = assay: Toxicity in C57BL/6J mouse assessed occurrence of mild eye fissures at 3 to 10 mg/kg, po QD for 7 days measured post last dose; assay type: organism-based; design: dose 3-10 mg/kg, route oral; conditions: in vivo, 168 h
Cytochrome P450 3A4 = Cytochrome P450 3A4 (Homo sapiens, UniProt P08684); assay: Inhibition of CYP3A4; assay type: ADME
[8] = Half life in C57BL/6J mouse at 5 mg/kg, iv; assay type: ADME, organism-based; design: dose 5 mg/kg, route intravenous; conditions: in vivo
How it was run: (§4)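 Single intravenous tail-vein injection, 5 mg/kg in DMA/Tween80/saline 10:10:80, C57BL/6J mice (n = 2). Plasma collected up to 8 h post-dose. Means of at least two experiments.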

[9] = AUC (0 to 8 hrs) in C57BL/6J mouse at 20 mg/kg, po; assay type: ADME, organism-based; design: time < 8 hr, dose 20 mg/kg, route oral; conditions: plasma; how it was run: as §1
[10] = Volume of distribution in C57BL/6J mouse at 5 mg/kg, iv up to 8 hrs; assay type: ADME, organism-based; design: dose 5 mg/kg, route intravenous; conditions: in vivo; how it was run: as §4
[11] = Aqueous solubility of the compound at acidic JP-1 solution of pH 1.2 by HPLC analysis; assay type: physicochemical
How it was run: (§5)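 Solubility measured in purchased aqueous acidic JP-1 (pH 1.2) or neutral JP-2 (pH 6.8) media. Samples analyzed by HPLC, with UV peak area compared to a calibration standard of 250 µM compound in CH3CN/water 1:1. Means of at least two experiments.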

Cytochrome P450 2C9 = Cytochrome P450 2C9 (Homo sapiens, UniProt P11712); assay: Inhibition of CYP2C9; assay type: ADME
Mus musculus [12] = assay: Inhibition of liver SCD1 activity in po dosed db/db mouse assessed as reduction in conversion of [14C]stearic acid to [14C]oleic acid; assay type: functional; conditions: read-out: ID50 (the source's name)
How it was run: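 Seven-week-old male db/db mice dosed by oral gavage 2 h before i.p. [14C]stearate (100 µCi/kg in saline with 2% BSA). Livers harvested 1 h later and homogenized in cold PBS. Saponified homogenate analyzed by AgNO3-TLC for the [14C]oleate/[14C]stearate ratio. ID50 is the dose giving 50% inhibition.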

[13] = Metabolic stability of the compound in mouse liver microsomes after 30 mins; assay type: ADME, Microsome; conditions: read-out: Stability; how it was run: as §2
Mus musculus [14] = assay: Inhibition of delta-(9)-desaturase in C57BL/6J mouse assessed as reduction in plasma desaturation index (C18:1/C18:0) at 1 mg/kg, po QD for 7 days measured post last dose; assay type: functional, organism-based; design: dose 1 mg/kg; how it was run: as §3
[15] = Oral bioavailability in C57BL/6J mouse at 20 mg/kg up to 8 hrs; assay type: ADME, organism-based; conditions: in vivo
How it was run: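 Bioavailability derived from plasma exposure after oral dosing (20 mg/kg, PG/Tween 4:1 by intubation tube, n = 3) and intravenous tail-vein dosing (5 mg/kg, DMA/Tween80/saline 10:10:80, n = 2) in C57BL/6J mice. Plasma sampled up to 8 h.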

Cytochrome P450 2C19 = Cytochrome P450 2C19 (Homo sapiens, UniProt P33261); assay: Inhibition of CYP2C19; assay type: ADME
Acyl-CoA desaturase 1 = target: T2, Acyl-CoA desaturase 1 (Mus musculus, UniProt P13516); assay: Inhibition of SCD1 in mouse microsome assessed as reduction in conversion of [14C]stearic acid to [14C]oleic acid after 30 mins; assay type: microsomes
T2 sequence (P13516 whole entry): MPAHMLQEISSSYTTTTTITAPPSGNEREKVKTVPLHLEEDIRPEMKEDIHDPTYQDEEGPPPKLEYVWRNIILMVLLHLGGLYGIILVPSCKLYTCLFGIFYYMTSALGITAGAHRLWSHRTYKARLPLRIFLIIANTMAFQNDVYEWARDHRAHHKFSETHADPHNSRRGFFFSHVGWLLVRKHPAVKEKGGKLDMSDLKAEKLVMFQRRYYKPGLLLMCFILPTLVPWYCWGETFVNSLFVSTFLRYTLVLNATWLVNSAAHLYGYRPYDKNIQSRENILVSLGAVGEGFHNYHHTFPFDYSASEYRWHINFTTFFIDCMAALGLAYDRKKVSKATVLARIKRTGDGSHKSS

Mus musculus [16] = assay: Toxicity in C57BL/6J mouse assessed as abnormalities in skin at 10 mg/kg, po QD for 7 days measured post last dose; assay type: organism-based; design: dose 10 mg/kg, route oral; conditions: in vivo, 168 h
Mus musculus [17] = assay: Toxicity in C57BL/6J mouse assessed change in size of […] at 3 to 10 mg/kg, po QD for 7 days measured post last dose; assay type: organism-based; design: dose 3-10 mg/kg, route oral; conditions: in vivo, 168 h
[18] = Aqueous solubility of the compound at neutral JP-2 solution of pH 6.8 by HPLC analysis; assay type: physicochemical; how it was run: as §5
[19] = Tmax in C57BL/6J mouse at 20 mg/kg, po; assay type: ADME, organism-based; design: dose 20 mg/kg, route oral; conditions: in vivo; how it was run: as §1
Mus musculus [20] = assay: Inhibition of delta-(9)-desaturase in C57BL/6J mouse assessed as reduction in plasma desaturation index (C18:1/C18:0) at 10 mg/kg, po QD for 7 days measured post last dose; assay type: functional; conditions: 168 h; how it was run: as §3
[21] = Clearance in C57BL/6J mouse at 5 mg/kg, iv up to 8 hrs; assay type: ADME, organism-based; design: dose 5 mg/kg, route intravenous; conditions: in vivo; how it was run: as §4
Stearoyl-CoA desaturase [22] = target: T3, Stearoyl-CoA desaturase (Homo sapiens, UniProt O00767); assay: Inhibition of human SCD1 expressed in HEK293A cells assessed as reduction in conversion of [14C]stearic acid to [14C]oleic acid after 30 mins; assay type: cell-based, HEK293-A
T3 sequence (O00767 whole entry): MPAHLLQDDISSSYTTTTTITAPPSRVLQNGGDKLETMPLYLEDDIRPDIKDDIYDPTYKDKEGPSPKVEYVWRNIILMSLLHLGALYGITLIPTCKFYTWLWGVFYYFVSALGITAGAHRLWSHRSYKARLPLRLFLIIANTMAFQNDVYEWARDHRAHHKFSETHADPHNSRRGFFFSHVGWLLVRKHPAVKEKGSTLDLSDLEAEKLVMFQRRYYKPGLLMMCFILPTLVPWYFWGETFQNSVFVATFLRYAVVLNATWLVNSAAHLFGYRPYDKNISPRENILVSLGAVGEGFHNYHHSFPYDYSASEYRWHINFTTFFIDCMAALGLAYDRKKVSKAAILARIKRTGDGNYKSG
How it was run: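 293A cells stably expressing human SCD1 (G418-selected) grown to confluence in DMEM + 10% FBS. Cells preincubated with compound 30 min, then given 0.1 µCi [14C]stearate for 4 h. Lipids saponified in KOH, separated by AgNO3-TLC, and the [14C]oleate/[14C]stearate ratio used as activity. IC50 derived from this read-out.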

Stearoyl-CoA desaturase [23] = target: T3, Stearoyl-CoA desaturase; assay: Inhibition of SCD1 in HEK293A cell microsomes assessed as reduction in conversion of [14C]stearic acid to [14C]oleic acid after 30 mins; design: species or system HEK293-A, Microsome
[24] = Cmax in C57BL/6J mouse at 20 mg/kg, po up to 8 hrs; assay type: ADME, organism-based; design: dose 20 mg/kg, route oral; conditions: in vivo; how it was run: as §1

Chain of Cytochrome P450 2D6 (P10635 whole entry): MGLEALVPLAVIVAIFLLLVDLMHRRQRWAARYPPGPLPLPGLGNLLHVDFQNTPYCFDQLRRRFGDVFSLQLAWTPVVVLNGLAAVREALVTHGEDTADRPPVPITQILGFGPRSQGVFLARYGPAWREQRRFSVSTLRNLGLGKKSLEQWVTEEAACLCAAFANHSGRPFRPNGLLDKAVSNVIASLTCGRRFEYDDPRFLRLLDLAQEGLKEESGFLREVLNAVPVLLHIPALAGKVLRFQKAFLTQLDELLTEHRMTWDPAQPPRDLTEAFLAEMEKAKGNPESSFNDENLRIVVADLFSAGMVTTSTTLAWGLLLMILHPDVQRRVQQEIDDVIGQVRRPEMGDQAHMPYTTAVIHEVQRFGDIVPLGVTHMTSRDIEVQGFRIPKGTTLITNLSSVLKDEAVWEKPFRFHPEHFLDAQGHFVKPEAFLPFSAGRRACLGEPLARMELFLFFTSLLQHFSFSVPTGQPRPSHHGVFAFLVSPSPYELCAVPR
Chain of Cytochrome P450 3A4 (P08684 whole entry): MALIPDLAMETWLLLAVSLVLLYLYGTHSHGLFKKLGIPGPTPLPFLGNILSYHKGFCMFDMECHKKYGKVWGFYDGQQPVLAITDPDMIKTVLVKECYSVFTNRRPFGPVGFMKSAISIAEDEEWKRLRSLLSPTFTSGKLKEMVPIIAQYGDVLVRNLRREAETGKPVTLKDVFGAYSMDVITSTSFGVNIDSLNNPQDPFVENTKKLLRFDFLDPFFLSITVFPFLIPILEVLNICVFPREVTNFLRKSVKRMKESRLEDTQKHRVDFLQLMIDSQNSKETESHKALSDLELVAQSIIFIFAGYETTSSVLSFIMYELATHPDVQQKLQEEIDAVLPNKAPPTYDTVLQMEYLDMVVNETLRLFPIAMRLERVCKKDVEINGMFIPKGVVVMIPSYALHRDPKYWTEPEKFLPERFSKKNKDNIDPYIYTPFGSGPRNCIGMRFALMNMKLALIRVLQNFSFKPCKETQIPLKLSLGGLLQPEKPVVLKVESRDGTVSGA
Chain of Cytochrome P450 2C9 (P11712 whole entry): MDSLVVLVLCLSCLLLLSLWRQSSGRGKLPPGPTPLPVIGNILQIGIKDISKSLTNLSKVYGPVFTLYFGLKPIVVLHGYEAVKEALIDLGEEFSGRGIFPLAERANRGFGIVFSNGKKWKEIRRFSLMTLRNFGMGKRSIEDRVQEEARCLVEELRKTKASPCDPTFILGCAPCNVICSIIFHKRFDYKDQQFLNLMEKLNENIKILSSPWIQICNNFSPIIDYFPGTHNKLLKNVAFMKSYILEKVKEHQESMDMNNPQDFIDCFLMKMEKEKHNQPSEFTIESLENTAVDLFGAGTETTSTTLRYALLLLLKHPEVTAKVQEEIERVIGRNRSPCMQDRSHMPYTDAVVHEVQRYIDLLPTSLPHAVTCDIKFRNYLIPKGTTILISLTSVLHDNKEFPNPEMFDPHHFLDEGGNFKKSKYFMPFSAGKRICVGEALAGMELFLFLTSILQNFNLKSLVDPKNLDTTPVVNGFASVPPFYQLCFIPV
Chain of Cytochrome P450 2C19 (P33261 whole entry): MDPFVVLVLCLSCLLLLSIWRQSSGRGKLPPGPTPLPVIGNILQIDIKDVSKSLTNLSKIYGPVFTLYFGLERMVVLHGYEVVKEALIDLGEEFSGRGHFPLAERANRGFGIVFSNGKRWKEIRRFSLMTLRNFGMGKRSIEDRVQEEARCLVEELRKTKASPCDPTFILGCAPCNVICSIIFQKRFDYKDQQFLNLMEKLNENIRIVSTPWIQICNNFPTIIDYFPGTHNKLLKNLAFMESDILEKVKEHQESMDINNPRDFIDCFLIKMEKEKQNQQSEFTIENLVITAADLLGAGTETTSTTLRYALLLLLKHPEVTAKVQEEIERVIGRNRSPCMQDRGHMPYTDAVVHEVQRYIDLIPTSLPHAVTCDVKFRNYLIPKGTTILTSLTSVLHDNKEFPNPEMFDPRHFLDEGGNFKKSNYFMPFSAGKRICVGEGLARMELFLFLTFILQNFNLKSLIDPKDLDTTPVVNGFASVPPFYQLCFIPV

Compound | half-life [1] [min] | AUC(0-t) at 8 h [9] [ng·h/mL] | solubility [11] [µM] | ED50 (Mus musculus [12]) [mg/kg] | pIC50 (Acyl-CoA desaturase 1) | solubility [18] [µM] | Tmax [19] [min] | pIC50 (Stearoyl-CoA desaturase [22]) | pIC50 (Stearoyl-CoA desaturase [23]) | Cmax [24] [ng/mL] | also measured
Fc1cccc2c1CCC1(CCN(c3ccc(-c4nnc(Cc5cccnc5)o4)nn3)CC1)O2 | 60 | 6800 | > 100 | 0.6 | 8.70 | < 0.5 | 78 | 9.15 | 9.52 | 2900 | pIC50 (Cytochrome P450 2D6): 4.57; pIC50 (Cytochrome P450 1A2): 4.74; Activity (Mus musculus [2]): Non-toxic; remaining at 0.5 h [3]: 65%; inhibition in vivo at 0.3 mg/kg (Mus musculus [4]): 32%; inhibition (Mus musculus [5]): Dose-dependent effect; Activity (Mus musculus [6]): Non-toxic; Activity (Mus musculus [7]): Toxic; pIC50 (Cytochrome P450 3A4): 5.80; half-life [8]: 24 min; Vd [10]: 1.3 L/kg; pIC50 (Cytochrome P450 2C9): 5.52; remaining at 0.5 h [13]: 51%; inhibition (Mus musculus [14]): Active; bioavailability [15]: > 95%; pIC50 (Cytochrome P450 2C19): 4.85; Activity (Mus musculus [16]): Non-toxic; Activity (Mus musculus [17]): Non-toxic; inhibition in vivo at 10 mg/kg (Mus musculus [20]): 66%; clearance [21]: 53 mL/min/kg
Cc1cccc2c1CCC1(CCN(c3ccc(-c4nnc(Cc5cccnc5)o4)nn3)CC1)O2 | 36 | 2100 | 91 (≈ 41.4 µg/mL) | 1 | 9.70 | < 0.5 | 48 | 9.15 | 9.70 | 1100 | 
c1cncc(Cc2nnc(-c3ccc(N4CCC5(CCc6ccccc6O5)CC4)nn3)o2)c1 | 48 | 2400 | 92 (≈ 40.5 µg/mL) | 2 | 8.70 | 4.2 (≈ 1.85 µg/mL) | 60 | 8.40 | 9.00 | 1300 | 
Clc1cccc2c1CCC1(CCN(c3ccc(-c4nnc(Cc5cccnc5)o4)nn3)CC1)O2 | 42 | 1400 | > 50 | 1 | 10.40 | < 0.5 | 48 | 9.00 | 10.22 | 690 | 
